Entries after “also recorded” stand apart in the source; their conditions may differ.
Assays:
[1] = tested on: AlgW (substrate 35S-MucA, inhibitor MucB); experiment: AlgW cleavage of 35S-MucA in the presence of MucB; type: biochemical, Pseudomonas aeruginosa; details: for MucA cleavage level relative to WVF and AlgW alone (no MucB): Figs. 4B vs 4D, CupB5 peptide + WVF + MucB; for antagonism / relief of MucB inhibition in vitro: summary statement, WVF-activated AlgW cleavage of MucA with MucB
[2] = tested on: AlgW (substrate 35S-MucA); experiment: WVF-activated AlgW cleavage of 35S-MucA with or without CupB5 peptides; type: biochemical, Pseudomonas aeruginosa; details: Fig. 5C; GYYYTVV 300 μM, increasing WVF, fixed MucA (50 μM)
Procedure, shortened: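 Ni-NTA-purified AlgW (0.5 μM trimer) cleaved 35S-MucA (50 μM) across a range of WVF peptide concentrations, with or without CupB5 peptides (300 μM). Protease addition started the reactions; cold 10% TCA quenched them at timed points. Acid-soluble products were scintillation-counted against total radioactivity, and rates were divided by substrate and enzyme concentrations. Values were averages ± SEM (n=2), fitted to rate = basal + Vmax/(1 + (Kact/[peptide])h).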

[3] = tested on: MucB; experiment: MucB oligomerization, gel-filtration chromatography; type: binding, Pseudomonas aeruginosa; details: Fig. S2
[4] = tested on: MucB; details: ref Lima et al., 2013; cited from earlier work
[5] = tested on: P. aeruginosa strain PAO1 and derivatives; experiment: Alginate production and mucoid phenotype on plasmid overexpression of proteins; type: cell-based, Pseudomonas aeruginosa; details: Fig. 6A, 6B; for alginate production in PAO1-VE2 on plasmid-mediated overproduction: PAO1-VE2 (mucE overexpressed); for alginate production in PAO1-VE22 on plasmid-mediated overproduction: PAO1-VE22 (cupB5 overexpressed), 0.1% L-arabinose, 37°C, 24 h

| Molecule | MucA cleavage level relative to WVF and AlgW alone (no MucB) [1] | antagonism / relief of MucB inhibition in vitro [1] | alginate production in PAO1-VE2 on plasmid-mediated overproduction [5] | alginate production in PAO1-VE22 on plasmid-mediated overproduction [5] | further results |
| --- | --- | --- | --- | --- | --- |
| GYYYT | approximately one-third | did antagonize MucB inhibition in vitro; also recorded: only partially relieve MucB inhibition in vitro |  |  | potency and cooperativity of activation, GYYYT vs GYYYTVV ([1]; Fig. 4D, WVF 150 μM, MucB present): occurred at lower peptide concentrations and was less cooperative as judged by the Hill constant than activation by the GYYYTVV peptide |
| GYYYTVV | approximately one-third | antagonized MucB inhibition in vitro; also recorded: only partially relieve MucB inhibition in vitro |  |  | change in maximum rate of MucA cleavage on adding CupB5 peptide [2]: increased almost two-fold; change in MucB elution / conversion of MucB dimers to tetramers [3]: no substantial change in elution during gel-filtration chromatography; also recorded: did not convert MucB dimers into tetramers |
| Lipopolysaccharides |  |  |  |  | binding to MucB and displacement of MucA [4]: bind MucB and competitively displace MucA |
| MucA: anti-sigma factor; free MucA as competitor of resin-bound MucA (protein, UniProt P38107 1-194, looked up) Sigma factor AlgU negative …: MSREALQETLSAVMDNEADELELRRVLAACGEDAELRSTWSRYQLARSVMHREPTLPKLDIAAAVSAALADEAAPPKAEKGPWRMVGRLAVAASVTLAVLAGVRLYNQNDALPQMAQQGTTPQIALPQVKGPAVLAGYSEEQGAPQVITNSSSSDTRWHEQRLPIYLRQHVQQSAVSGTESALPYARAASLENR |  |  | decreased alginate production in PAO1-VE2 | as did plasmid-mediated overproduction of MucA |  |
| MucB: competes for MucA binding and can inhibit this cleavage (protein, UniProt P38108 22-316, looked up) Sigma factor AlgU regulatory …: ADASDWLNRLAEADRQNSFQGTFVYERNGSFSTHEIWHRVESDGAVRERLLQLDGARQEVVRVDGRTQCISGGLADQLADAQLWPVRKFDPSQLASWYDLRLVGESRVAGRPAVVLAVTPRDQHRYGFELHLDRDTGLPLKSLLLNEKGQLLERFQFTQLNTGAAPAEDQLQAGAECQVVGPAKADGEKTVAWRSEWLPPGFTLTRSFMRRSPVTPDPVACLTYGDGLARFSVFIEPLHGAMVGDARSQLGPTVVVSKRLQTDDGGQMVTVVGEVPLGTAERVALSIRPEAAAQK |  |  | decreased alginate production in PAO1-VE2 | plasmid-mediated MucB overproduction had this effect |  |
